Active and inactive are the calls of the source. The rule behind the calls is not given here.
Columns and labels:
[1] = Inhibition of GST tagged human BCL-XL deltaC25 using biotin-DLRPEIRIAQELRIZIGDEFNETYTRR as substrate […] measured after 4 hrs by AlphaSCREEN assay
[2] = Inhibition of GST tagged human/mouse chimeric MCL-1 using biotin-DLRPEIRIAQELRIZIGDEFNETYTRR as substrate incubated for 40 mins followed by substrate addition measured after 4 hrs by AlphaSCREEN assay
[3] = Inhibition of GST tagged human BCL-XL deltaC25 by surface plasmon resonance assay
[4] = Inhibition of human BCL-2 deltaC22 by surface plasmon resonance assay
Procedure, shortened: (§1)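 Biacore solution competition. Protein (10 nM) preincubated 2 h with compound (12.5−0.0001 μM, 10-step half-log series) in HEPES running buffer pH 7.4 with EDTA and 0.005% Tween 20. Injected over a CM5 chip carrying wild-type or inert mBIM BH3 peptide. IC₅₀ by nonlinear curve fit. GST tag removed from BCL-XL and MCL-1 before use.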

[5] = Inhibition of human BCL-W deltaC23 C29S/A128E mutant by surface plasmon resonance assay; procedure, shortened: as §1
[6] = Inhibition of GST tagged human/mouse chimeric MCL-1 by surface plasmon resonance assay
[7] = Inhibition of mouse A1 deltaC20 P10K/C113S mutant by surface plasmon resonance assay; procedure, shortened: as §1
MEF [8] = assay: Cytotoxicity against MCL deficient mouse embryonic fibroblast cells assessed as reduction in cell viability in presence of 1 % fetal calf serum measured after 24 hrs by propidium iodide staining based flow cytometric analysis; format: functional
Procedure, shortened: (§2)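 MEFs (WT, MCL-1−/−, MCL-1−/−/BAX−/−/BAK−/−) seeded at 1 × 10⁴ cells/well in FMA medium with 1% FCS, 24 h before dosing. Four-point dilutions: 0.168−0.00005 μM for ABT-737, 25−3.13 μM for others; final DMSO 0.2%, duplicate wells, 24 h. Cells stained with PI, flow cytometry on 1000 events. PI-negative fraction normalized to DMSO vehicle; EC₅₀ by nonlinear regression, mean ± SEM of three experiments.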

MEF [9] = assay: Cytotoxicity against MCL-1deficient MEF cells assessed as release of cytochrome c from mitochondria at 25 uM FACS analysis; format: functional
Procedure, shortened: (§3)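 MEFs at 1.5 × 10⁵ cells/well in FMA medium with 1% FCS, 3 h rest, then compounds for 18 h (final DMSO 0.25%) beside a vehicle control. Cells permeabilized with 0.025% digitonin on ice for 5 min, then fixed in 1% paraformaldehyde. Stained with anti-cytochrome c (1:100) and a PE secondary in saponin buffer. FL2 read on 10 000 events for % cells with low cytochrome c. Four experiments; multiple unpaired t test (Holm−Sidak, α = 0.01).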

MEF [10] = assay: Cytotoxicity against wild type MEF cells assessed as release of cytochrome c from mitochondria FACS analysis; format: functional, cell-based; settings: Mus musculus; procedure, shortened: as §3
MEF [11] = assay: Cytotoxicity against MCL-1/BAX/BAK deficient MEF cells assessed as release of cytochrome c from mitochondria by FACS analysis; format: functional, cell-based; settings: Mus musculus; procedure, shortened: as §3
MEF [12] = assay: Cytotoxicity against wild type mouse embryonic fibroblast cells assessed as reduction in cell viability in presence of 1 % fetal calf serum measured after 24 hrs propidium iodide staining based flow cytometric analysis; format: functional; procedure, shortened: as §2
MEF [13] = assay: Cytotoxicity against MCL-1/BAX/BAK deficient mouse embryonic fibroblast cells assessed as reduction in cell viability in presence of 1 % fetal calf serum measured after 24 hrs propidium iodide staining based flow cytometric analysis; format: functional; procedure, shortened: as §2
MEF [14] = assay: Cytotoxicity against MCL-1deficient MEF cells assessed as release of cytochrome c from mitochondria at 2.5 uM FACS analysis; format: functional, Mus musculus; procedure, shortened: as §3
MEF [15] = assay: Cytotoxicity against mouse embryonic fibroblast cells assessed as reduction in cell viability in presence of 10 % fetal calf serum measured after 24 hrs propidium iodide staining based flow cytometric analysis; format: functional
COLO 205 = assay: Cytotoxicity against BCL-XL dependent human COLO205 cells assessed as reduction in cell viability measured after 48 hrs by CellTitre-Glo assay; format: functional, cell-based
Procedure, shortened: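 COLO205 cells (WT or BAK−/−/BAX−/−), kept in RPMI-1640 with 10% FCS, seeded at 3 × 10³ cells/well in medium with 10 or 1% FCS. Dosed one day later with six-point serial dilutions (0.0003−10 μM 1:8 for BH3 mimetics; 0.1−25 μM 1:3 for benzoylureas). Viability normalized to matched DMSO vehicle; EC₅₀ by curve fit.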

Compound | IC50 [1] [µM] | IC50 [2] [µM] | IC50 [3] [µM] | IC50 [4] [µM] | IC50 [5] [µM] | IC50 [6] [µM] | IC50 [7] [µM] | further results
Cc1ccc(CN(C(=O)N[C@@H](COCc2ccccc2)C(=O)O)C(=O)c2ccc(-c3ccccc3)cc2)cc1 | 0.38 | 11.8 |  |  |  |  |  | 
CCCN(C(=O)N[C@@H](CSCc1ccccc1)C(=O)O)C(=O)c1ccc(-c2ccccc2)cc1 | 31 | 28 |  |  |  |  |  | EC50 (MEF [8]): > 25 µM; Activity (MEF [9]; Mus musculus): inactive; Activity (MEF [10]): inactive; Activity (MEF [11]): inactive
Cc1ccc(CN(C(=O)N[C@@H](CSCc2ccccc2)C(=O)O)C(=O)c2ccc(-c3ccccc3)cc2)cc1 | 0.51 | 7.7 |  |  |  |  |  | 
CN(C)CC[C@H](CSc1ccccc1)Nc1ccc(S(=O)(=O)NC(=O)c2ccc(N3CCN(Cc4ccccc4-c4ccc(Cl)cc4)CC3)cc2)cc1[N+](=O)[O-] [ABT 737] | 0.004 | 40 | < 0.00025 | < 0.00025 | 0.012 | > 12.5 |  | EC50 (MEF [8]): 0.013 µM; Activity (MEF [12]): inactive; Activity (MEF [13]): inactive; Activity (MEF [14]): >90%
COC(=O)[C@H](CSCc1ccccc1)NC(=O)N(Cc1ccc(C)cc1)C(=O)c1ccc(-c2ccccc2)cc1 | > 100 | > 100 |  |  |  |  |  | 
CSC[C@H](NC(=O)N(Cc1ccc(C)cc1)C(=O)c1ccc(-c2ccccc2)cc1)C(=O)O | 13.1 | 44 |  |  |  |  |  | 
Cc1ccc(CN(C(=O)NCCSCc2ccccc2)C(=O)c2ccc(-c3ccccc3)cc2)cc1 | > 100 | > 100 |  |  |  |  |  | 

More lines, main results first:

IC50 [1] [µM] | IC50 [2] [µM] | IC50 [3] [µM] | IC50 [4] [µM] | IC50 [5] [µM] | IC50 [6] [µM] | IC50 [7] [µM] | Compound | further results
0.04 | 1.8 | 0.044 | 0.107 | > 12.5 | > 12.5 | 5.9 | Cc1ccc(CN(C(=O)N[C@@H](CS(=O)(=O)CC23CC4CC(CC(C4)C2)C3)C(=O)O)C(=O)c2ccc3c(c2)CCN(Cc2ccccc2-c2ccc(Cl)cc2)C3)cc1 | 
0.21 | 2 | 0.24 | 0.152 | 10 | > 12.5 | 4.6 | Cc1ccc(CN(C(=O)N[C@@H](CSCc2ccccc2)C(=O)O)C(=O)c2ccc3c(c2)CCN(Cc2ccccc2-c2ccc(Cl)cc2)C3)cc1 | 
0.46 | 10 | 0.62 | > 12.5 | > 12.5 | > 12.5 | > 12.5 | Cc1ccc(CN(C(=O)N[C@@H](CS(=O)(=O)CC2CCCCC2)C(=O)O)C(=O)c2ccc(-c3ccccc3)cc2)cc1 | 
0.17 | 5.3 | 0.133 | 0.066 | > 12.5 | > 12.5 | > 12.5 | Cc1ccc(CN(C(=O)N[C@@H](CS(=O)(=O)Cc2ccccc2)C(=O)O)C(=O)c2ccc3c(c2)CCN(Cc2ccccc2-c2ccc(Cl)cc2)C3)cc1 | 
0.19 | 6.1 | 0.42 | 9.4 | > 12.5 | > 12.5 | 6.8 | Cc1ccc(CN(C(=O)N[C@@H](CS(=O)(=O)CC23CC4CC(CC(C4)C2)C3)C(=O)O)C(=O)c2ccc(-c3ccccc3)cc2)cc1 | 
0.59 | 11.6 | 1.8 | > 12.5 | > 12.5 | > 12.5 | > 12.5 | Cc1ccc(CN(C(=O)N[C@@H](CS(=O)(=O)Cc2ccccc2)C(=O)O)C(=O)c2ccc(-c3ccccc3)cc2)cc1 | 
1.09 | 8 |  |  |  |  |  | Cc1ccc(CN(C(=O)N[C@@H](CCCc2ccccc2)C(=O)O)C(=O)c2ccc(-c3ccccc3)cc2)cc1 | 
0.24 | 1.5 |  |  |  |  |  | Cc1ccc(CN(C(=O)N[C@@H](CSCc2ccccc2)C(=O)O)C(=O)c2ccc(-c3cccc(-c4ccccc4-c4ccc(Cl)cc4)c3)cc2)cc1 | 
0.04 | 1.8 | 0.041 | 0.018 | 6.8 | > 12.5 | 4.6 | Cc1ccc(CN(C(=O)N[C@@H](CS(=O)(=O)CC2CCCCC2)C(=O)O)C(=O)c2ccc3c(c2)CCN(Cc2ccccc2-c2ccc(Cl)cc2)C3)cc1 | EC50 (MEF [8]): 19.2 µM; Activity (MEF [12]): inactive; Activity (MEF [13]): inactive; Activity (MEF [15]): inactive; Activity (COLO 205): inactive; Activity (MEF [9]): 30%; Activity (MEF [10]): inactive; Activity (MEF [11]): inactive

— ChEMBL document CHEMBL5038579, “Structure-Guided Development of Potent Benzoylurea Inhibitors of BCL-XL and BCL-2” (J Med Chem, 2021)
